{"data": "Published values from different studies", "target": "Cytochrome P450 2C19 (CYP2C19, Homo sapiens, UniProt P33261)", "observed": "enzyme activity", "mode": "inhibitor", "note": "Protocols differ between the studies behind these lines. pIC50: −log10 of the molar value."}
{"SMILES": "CCCN(CCC)CCc1cccc2c1CC(=O)N2", "assay": "fluorescence", "pIC50": "< 3.00"}
{"SMILES": "CN(Cc1cnc2nc(N)nc(N)c2n1)c1ccc(C(=O)N2CCCCC2)cc1", "assay": "luciferase", "pIC50": 4.79}
{"SMILES": "Cc1cc2c(F)c(Oc3ncnn4cc(OC[C@@H](C)O)c(C)c34)ccc2[nH]1", "assay": "fluorescence", "setting": "15 min", "pIC50": 5.44}
{"SMILES": "Cc1ccc2nc(-c3ccccc3)c(CNc3ccc(F)cc3)n2c1", "pIC50": 6.03}
{"SMILES": "CCOC(=O)C1CCN(C(=O)c2ccc(N(CC)Cc3cnc4nc(N)nc(N)c4n3)cc2)CC1", "assay": "luciferase", "pIC50": 5.17}
{"SMILES": "O=C(NCCN1CCCC1)c1cc(-c2ccc(CN3CCOCC3)cc2)nc2ccc(F)cc12", "system": "human, liver microsomes", "pIC50": "< 4.00"}
{"SMILES": "C#CCN(Cc1cnc2nc(N)nc(N)c2n1)c1ccc(C(=O)N2CCC(C(=O)OC)CC2)cc1", "assay": "luciferase", "pIC50": 5.01}
{"SMILES": "COc1ccc2c(Cc3ccccc3F)c3[n+](cc2c1OC)CCc1cc2c(cc1-3)OCO2", "pIC50": "< 5.00"}
{"SMILES": "CC(CN1c2ccccc2Sc2ccccc21)N(C)C (stereo not drawn)", "assay": "fluorescence", "pIC50": 4.39}
{"SMILES": "COc1ccc2[nH]c([S+]([O-])Cc3ncc(C)c(OC)c3C)nc2c1 (stereo not drawn)", "system": "human, liver microsomes", "setting": "90 min, pH 7.4", "pIC50": 6.18}
{"SMILES": "COC(=O)C1CCN(C(=O)c2ccc(N(Cc3ccccc3)Cc3cnc4nc(N)nc(N)c4n3)cc2)CC1", "assay": "luciferase", "pIC50": 6.71}
{"SMILES": "CCCCCNC(=N)N/N=C/c1c[nH]c2ccc(OC)cc12", "assay": "fluorescence", "pIC50": 5.93}
